# Assay results published in ChEMBL document CHEMBL1156340 (J Med Chem, 2010).
# Tests used:
# [1] = Plasma clearance in BALB/c mouse at 6 mg/kg, iv; format: ADME, organism-based; design: dose 6 mg/kg, route intravenous
# Summary of the method: (§1)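 Single-dose plasma pharmacokinetics with at least 3 animals per study. Tmax comes from oral dosing, and clearance and Vss from the parenteral arm. In rat that arm was given intra-arterially; in mouse, dog and monkey it was intravenous. Bioavailability is absolute, comparing the oral and parenteral arms.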
# [2] = Volume of distribution at steady state in BALB/c mouse at 6 mg/kg, iv; format: ADME, organism-based; design: dose 6 mg/kg, route intravenous; details: in vivo, read-out: Vdss; summary of the method: as §1
# [3] = Half life in BALB/c mouse at 6 mg/kg, iv; format: ADME, organism-based; design: dose 6 mg/kg, route intravenous; details: in vivo
# Summary of the method: (§2)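 Single-dose pharmacokinetics in each species by oral and intravenous routes; the rat intravenous arm was given intra-arterially. n ≥ 3 per study. Mouse exposure is reported as AUC0-8h.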
# [4] = Tmax in BALB/c mouse at 12 mg/kg, po; format: ADME, organism-based; design: dose 12 mg/kg, route oral; details: in vivo; summary of the method: as §1
# [5] = Cmax in BALB/c mouse at 12 mg/kg, po; format: ADME, organism-based; design: dose 12 mg/kg, route oral; details: in vivo; summary of the method: as §2
# [6] = Oral bioavailability in BALB/c mouse at 12 mg/kg; format: ADME, organism-based; details: in vivo; summary of the method: as §2
# [7] = AUC in Sprague-Dawley rat at 5 mg/kg, ia; format: ADME, organism-based; design: dose 5 mg/kg, route intra-arterial; details: plasma
# Summary of the method: (§3)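 Single-dose pharmacokinetic study with at least 3 animals per study; the ia route is intra-arterial administration.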
# [8] = Plasma clearance in Sprague-Dawley rat at 5 mg/kg, ia; format: ADME, organism-based; design: dose 5 mg/kg, route intra-arterial; summary of the method: as §1
# [9] = Volume of distribution at steady state in Sprague-Dawley rat at 5 mg/kg, ia; format: ADME, organism-based; design: dose 5 mg/kg, route intra-arterial; details: in vivo, read-out: Vdss; summary of the method: as §1
# [10] = Half life in Sprague-Dawley rat at 5 mg/kg, ia; format: ADME, organism-based; design: dose 5 mg/kg, route intra-arterial; details: in vivo; summary of the method: as §2
# [11] = Tmax in Sprague-Dawley rat at 10 mg/kg, po; format: ADME, organism-based; design: dose 10 mg/kg, route oral; details: in vivo; summary of the method: as §1
# [12] = Cmax in Sprague-Dawley rat at 10 mg/kg, po; format: ADME, organism-based; design: dose 10 mg/kg, route oral; details: in vivo; summary of the method: as §2
# [13] = AUC in Sprague-Dawley rat at 10 mg/kg, po; format: ADME, organism-based; design: dose 10 mg/kg, route oral; details: plasma; summary of the method: as §3
# [14] = Oral bioavailability in Sprague-Dawley rat at 10 mg/kg; format: ADME, organism-based; details: in vivo; summary of the method: as §1
# [15] = AUC in dog at 1 mg/kg, iv; format: ADME, organism-based, Canis lupus familiaris; design: dose 1 mg/kg, route intravenous; details: plasma; summary of the method: as §3
# [16] = Plasma clearance in dog at 1 mg/kg, iv; format: ADME, organism-based, Canis lupus familiaris; design: dose 1 mg/kg, route intravenous; summary of the method: as §1
# [17] = Volume of distribution at steady state in dog at 1 mg/kg, iv; format: ADME, organism-based, Canis lupus familiaris; design: dose 1 mg/kg, route intravenous; details: in vivo, read-out: Vdss; summary of the method: as §1
# [18] = Half life in dog at 1 mg/kg, iv; format: ADME, organism-based, Canis lupus familiaris; design: dose 1 mg/kg, route intravenous; details: in vivo; summary of the method: as §2
# [19] = Tmax in dog at 2 mg/kg, po; format: ADME, organism-based, Canis lupus familiaris; design: dose 2 mg/kg, route oral; details: in vivo; summary of the method: as §1
# [20] = Cmax in dog at 2 mg/kg, po; format: ADME, organism-based, Canis lupus familiaris; design: dose 2 mg/kg, route oral; details: in vivo; summary of the method: as §2
# [21] = AUC in dog at 2 mg/kg, po; format: ADME, organism-based, Canis lupus familiaris; design: dose 2 mg/kg, route oral; details: plasma; summary of the method: as §3
# [22] = Oral bioavailability in dog at 2 mg/kg, po; format: ADME, organism-based, Canis lupus familiaris; details: in vivo; summary of the method: as §1
# [23] = AUC in cynomolgus monkey at 1 mg/kg, iv; format: ADME, organism-based, Macaca fascicularis; design: dose 1 mg/kg, route intravenous; details: plasma; summary of the method: as §3
# [24] = Plasma clearance in cynomolgus monkey at 1 mg/kg, iv; format: ADME, organism-based, Macaca fascicularis; design: dose 1 mg/kg, route intravenous; summary of the method: as §1
# [25] = Volume of distribution at steady state in cynomolgus monkey at 1 mg/kg, iv; format: ADME, organism-based, Macaca fascicularis; design: dose 1 mg/kg, route intravenous; details: in vivo, read-out: Vdss; summary of the method: as §1
# [26] = Half life in cynomolgus monkey at 1 mg/kg, iv; format: ADME, organism-based, Macaca fascicularis; design: dose 1 mg/kg, route intravenous; details: in vivo; summary of the method: as §2
# [27] = Tmax in cynomolgus monkey at 2 mg/kg, po; format: ADME, organism-based, Macaca fascicularis; design: dose 2 mg/kg, route oral; details: in vivo; summary of the method: as §1
# [28] = Cmax in cynomolgus monkey at 2 mg/kg, po; format: ADME, organism-based, Macaca fascicularis; design: dose 2 mg/kg, route oral; details: in vivo; summary of the method: as §2
# [29] = AUC in cynomolgus monkey at 2 mg/kg, po; format: ADME, organism-based, Macaca fascicularis; design: dose 2 mg/kg, route oral; details: plasma; summary of the method: as §3
# [30] = Oral bioavailability in cynomolgus monkey at 2 mg/kg, po; format: ADME, organism-based, Macaca fascicularis; details: in vivo; summary of the method: as §1
# [31] = Crystalline aqueous solubility at pH 6.5; format: physicochemical; details: aqueous solution
# [32] = Crystalline aqueous solubility at pH 7.9; format: physicochemical; details: aqueous solution
# [33] = Metabolic stability in mouse liver microsomes assessed as glutathione conjugate at 30 uM in presence of glutathione; format: ADME, Microsome
# Summary of the method: (§4)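 Liver microsomes (mouse, rat or human) were fortified with 5 mM glutathione and incubated with 30 μM compound, then screened for glutathione conjugates.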
# Liver microsomes [34] = experiment: Metabolic stability in rat liver microsomes assessed as glutathione conjugate at 30 uM in presence of glutathione; format: ADME, Microsome; summary of the method: as §4
# Liver microsomes [35] = experiment: Metabolic stability in human liver microsomes assessed as glutathione conjugate at 30 uM in presence of glutathione; format: ADME, Microsome; summary of the method: as §4
# [36] = AUC (0 to 8 h) in BALB/c mouse at 6 mg/kg, iv; details: plasma
# [37] = AUC (0 to 8 h) in BALB/c mouse at 12 mg/kg, po; details: plasma
smiles,measurement,setting,value
COC(=O)N(CC(=O)O)Cc1cccc(OCc2nc(-c3ccc(Cl)cc3)oc2C)c1,clearance,[1],10.8 mL/min/kg
same,Vd,[2],1.3 L/kg
same,half-life,[3],3 h
same,Tmax,[4],0.25 h
same,Cmax,[5],23.8 µM
same,bioavailability,[6],88%
same,AUC,[7],48 µM·h
same,clearance,[8],4.3 mL/min/kg
same,Vd,[9],0.7 L/kg
same,half-life,[10],3.2 h
same,Tmax,[11],0.4 h
same,Cmax,[12],43 µM
same,AUC,[13],88 µM·h
same,bioavailability,[14],91%
same,AUC,[15],3.9 µM·h
same,clearance,[16],9.5 mL/min/kg
same,Vd,[17],1.8 L/kg
same,half-life,[18],7.9 h
same,Tmax,[19],0.9 h
same,Cmax,[20],1 µM
same,AUC,[21],4.5 µM·h
same,bioavailability,[22],58%
same,AUC,[23],5.8 µM·h
same,clearance,[24],8.9 mL/min/kg
same,Vd,[25],3.5 L/kg
same,half-life,[26],11.9 h
same,Tmax,[27],0.8 h
same,Cmax,[28],1.9 µM
same,AUC,[29],8.5 µM·h
same,bioavailability,[30],75%
same,solubility thermodynamic,[31],280 µg/mL
same,solubility thermodynamic,[32],> 4000 µg/mL
same,Stability,[33],Stable
same,Stability,Liver microsomes [34],Stable
same,Stability,Liver microsomes [35],Stable
same,AUC(0-8h),[36],19.3 µM·h
same,AUC(0-8h),[37],33.9 µM·h
